# pIC50: −log10 of the molar value. The source made the active and inactive calls. The calls are words filed in the database; no cut-off is given here.
# Columns and labels:
# DNA [1] = assay: Binding affinity to calf thymus DNA at 5:1 DNA to compound ratio by spectrophotometric analysis; assay type: nucleic-acid assay; conditions: Bos taurus
# HeLa = assay: Cytotoxicity against human HeLa cells assessed as growth inhibition by MTT assay; assay type: cell-based
# Coxsackievirus B4 [2] = assay: Antiviral activity against Coxsackievirus B4 infected in African green monkey Vero cells assessed as inhibition of virus-induced cytopathicity; assay type: functional, organism-based
# Outline: (§1)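 Confluent monolayers (HEL, Vero, HeLa or CrFK, as applicable) were inoculated with 100 CCID50 of virus, with 1 CCID50 being the dose that infects 50% of cultures. Infection ran in the presence of varying compound concentrations. Inhibition of virus-induced cytopathicity was scored against infected cultures left untreated.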
# Human betaherpesvirus 5 [3] = assay: Antiviral activity against Cytomegalovirus Davis infected in HEL cells assessed as inhibition of virus-induced cytopathicity; assay type: functional, organism-based
# DNA [4] = assay: Binding affinity to calf thymus DNA at 5:1 DNA to compound ratio by spectrophotometric analysis (reference value: 59.5 degC); assay type: nucleic-acid assay; conditions: Bos taurus
# Human alphaherpesvirus 2 = assay: Antiviral activity against HSV-2 G infected in HEL cells assessed as inhibition of virus-induced cytopathicity; assay type: functional, organism-based; conditions: strain G; outline: as §1
# Escherichia coli = assay: Binding affinity to Escherichia coli pUC18 DNA by fluorescence spectrophotometric analysis
# Outline: (§2)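 Steady-state fluorescence titration at ambient temperature, with excitation at 330 nm and emission at 376 nm. […] Binding constant derived from the emission changes.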
# Ferriprotoporphyrin IX [5] = assay: Binding affinity to monomeric Fe(III)PPIX at 5 umol by mass spectra analysis
# Outline: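 Solution-phase mass spectra were recorded after adding monomeric heme (5 μmol) to the compound (5 μmol) in 40% aqueous DMSO. The region between 1008 and 1024 Da was examined for adduct signals.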
# Plasmodium falciparum [6] = assay: Antiplasmodial activity against chloroquine-sensitive asexual erythrocytic stage of Plasmodium falciparum D10 assessed as parasite growth inhibition by lactate dehydrogenase assay; assay type: functional, organism-based
# Outline: (§3)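 Parasite lactate dehydrogenase assay (modified Makler method). Samples held as 20 mg/mL stocks in DMSO, diluted on test day. Full dose-response: starting at 10 μg/mL, 2-fold serial dilution in complete medium over 10 concentrations down to 0.02 μg/mL. Chloroquine, artesunate and MMV390048 served as references. IC50 from nonlinear dose-response curve fitting; mean of three independent experiments.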
# [7] = Cytotoxicity against human HeLa cells assessed as alteration of cell morphology by microscopic analysis; assay type: cell-based; conditions: read-out: MIC
# Outline: (§4)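 Cells (Vero, HEL, MDCK or HeLa) were exposed to a range of sample concentrations. The value reported is the concentration required to cause a microscopically detectable alteration of normal cell morphology.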
# Ferriprotoporphyrin IX [8] = assay: Binding affinity to monomeric Fe(III)PPIX by 1H NMR spectra analysis
# Plasmodium falciparum [9] = assay: Antiplasmodial activity against chloroquine-resistant asexual erythrocytic stage of Plasmodium falciparum Dd2 assessed as parasite growth inhibition by lactate dehydrogenase assay; assay type: functional, organism-based; outline: as §3
# Human respirovirus 3 = assay: Antiviral activity against parainfluenza virus 3 infected in African green monkey Vero cells assessed as inhibition of virus-induced cytopathicity; assay type: functional, organism-based; outline: as §1
# [10] = Solubility of the compound in octanol at pH 7.4 by HPLC analysis; assay type: physicochemical
# Feline coronavirus = assay: Antiviral activity against Feline coronavirus infected in cat CRFK cells assessed as inhibition of virus-induced cytopathicity; assay type: functional, organism-based; outline: as §1
# Human alphaherpesvirus 1 [11] = assay: Antiviral activity against HSV-1 KOS infected in HEL cells assessed as inhibition of virus-induced cytopathicity; assay type: functional, organism-based; outline: as §1
# [12] = tested on: Vesicular stomatitis virus; assay: Antiviral activity against Vesicular stomatitis virus infected in HEL cells assessed as inhibition of virus-induced cytopathicity; assay type: functional, organism-based
# Outline: (§5)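 Confluent monolayers in 96-well plates were inoculated with 100 CCID50 of virus in the presence of varying concentrations of compound. Read-out was inhibition of virus-induced cytopathicity, compared with untreated infected cultures. Cytotoxicity was judged microscopically or by MTT viability staining.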
# Human alphaherpesvirus 3 = assay: Antiviral activity against Varicella-zoster virus infected in HEL cells assessed as inhibition of virus-induced cytopathicity; assay type: functional, organism-based
# [13] = Cytotoxicity against cat CRFK cells assessed as cell viability by MTS assay; assay type: cell-based, Felis catus
# Outline: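 CRFK cells were exposed to varying sample concentrations. Cell viability was measured with the colorimetric formazan-based MTS assay, and the 50% cytotoxic concentration (CC50) was derived from it.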
# Human alphaherpesvirus 1 [14] = assay: Antiviral activity against thymidine kinase-negative acyclovir-resistant HSV-1 KOS infected in HEL cells assessed as inhibition of virus-induced cytopathicity; assay type: functional, organism-based; outline: as §5
# Ferriprotoporphyrin IX [15] = assay: Binding affinity to monomeric Fe(III)PPIX at pH 5.6
# Outline: (§6)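 UV-vis titration of monomeric Fe(III)PPIX (2.4 μM) with stepwise additions of compound (0−69 μM, in DMSO), in aqueous DMSO. Buffer was 0.02 M HEPES at pH 7.4 or 0.02 M MES at pH 5.6. Decrease of the Soret band at 402 nm was followed. Association constants were calculated from the titration curves. Stoichiometry was taken from Job's plot.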
# [16] = Aqueous solubility of the compound in PBS buffer at pH 7.4 after 24 hrs by HPLC analysis; assay type: physicochemical; conditions: pH 7.4, 24 h
# Influenza A virus = assay: Antiviral activity against influenza A virus H1N1 infected in MDCK cells assessed as inhibition of virus-induced cytopathicity; assay type: functional, organism-based; outline: as §5
# MDCK = assay: Cytotoxicity against MDCK cells assessed as alteration of cell morphology by microscopic analysis; assay type: cell-based, Canis lupus familiaris; conditions: dog; outline: as §4
# Plasmodium falciparum [17] = assay: Potency index, ratio of chloroquine IC50 to compound IC50 for chloroquine-resistant asexual erythrocytic stage of Plasmodium falciparum Dd2; assay type: functional
# Influenza A virus H3N2 = assay: Antiviral activity against Influenza A virus H3N2 infected in MDCK cells assessed as inhibition of virus-induced cytopathicity; assay type: functional, organism-based; outline: as §5
# Felid alphaherpesvirus 1 = assay: Antiviral activity against Feline herpesvirus infected in cat CRFK cells assessed as inhibition of virus-induced cytopathicity; assay type: functional, organism-based; outline: as §1
# Punta Toro virus = assay: Antiviral activity against Punta Toro virus infected in African green monkey Vero cells assessed as inhibition of virus-induced cytopathicity; assay type: functional, organism-based; outline: as §1
# [18] = tested on: Respiratory syncytial virus; assay: Antiviral activity against Respiratory syncytial virus infected in human HeLa cells assessed as inhibition of virus-induced cytopathicity; assay type: functional, organism-based; outline: as §1
# [19] = n-octanol-PBS buffer distribution coefficient, log D of the compound at pH 7.4 after 24 hrs by HPLC analysis; assay type: physicochemical
# [20] = Selectivity index, ratio of CC50 for cat CRFK cells to IC50 for chloroquine-resistant asexual erythrocytic stage of Plasmodium falciparum Dd2; assay type: functional
# Outline: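 Ratio of CRFK CC50 (μM) to Dd2 IC50 […]. CC50 is the 50% cytotoxic concentration in feline kidney CRFK cells, measured as cell viability by colorimetric formazan-based MTS assay. Dd2 IC50 is from the parasite LDH growth-inhibition assay.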
# Coxsackievirus B4 [21] = assay: Antiviral activity against Coxsackievirus B4 infected in human HeLa cells assessed as inhibition of virus-induced cytopathicity; assay type: functional, organism-based; outline: as §1
# Vaccinia virus = assay: Antiviral activity against Vaccinia virus infected in HEL cells assessed as inhibition of virus-induced cytopathicity; assay type: functional, organism-based; conditions: Orthopoxvirus vaccinia; outline: as §5
# [22] = tested on: Vesicular stomatitis virus; assay: Antiviral activity against Vesicular stomatitis virus infected in human HeLa cells assessed as inhibition of virus-induced cytopathicity; assay type: functional, organism-based; outline: as §5
# DNA [23] = assay: Binding affinity to calf thymus DNA assessed as hypochromic shift at 66.6 uM after 5 mins by UV-spectrophotometric analysis; assay type: nucleic-acid assay; conditions: Bos taurus
# Ferriprotoporphyrin IX [24] = assay: Binding affinity to monomeric Fe(III)PPIX at pH 7.4; outline: as §6
# Heme [25] = assay: Binding affinity to mu-oxodimeric heme at pH 5.8
# Outline: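 μ-Oxo dimer heme (10 μM) in 20 mM phosphate buffer, pH 5.8, titrated stepwise with compound (0.3−16 μM). Decrease in absorbance at 362 nm was monitored, and the binding constant was calculated from the titration curve.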
# Sindbis virus = assay: Antiviral activity against Sindbis virus infected in African green monkey Vero cells assessed as inhibition of virus-induced cytopathicity; assay type: functional, organism-based
# DNA [26] = assay: Binding affinity to calf thymus DNA by fluorescence spectrophotometric analysis; assay type: nucleic-acid assay; conditions: Bos taurus; outline: as §2
# Human betaherpesvirus 5 [27] = assay: Antiviral activity against Cytomegalovirus AD169 infected in HEL cells assessed as inhibition of virus-induced cytopathicity; assay type: functional, organism-based
# HEL = assay: Cytotoxicity against HEL cells assessed as alteration of cell morphology by microscopic analysis; assay type: cell-based; conditions: human; outline: as §4
# [28] = tested on: Mammalian orthoreovirus 1; assay: Antiviral activity against Reovirus 1 infected in African green monkey Vero cells assessed as inhibition of virus-induced cytopathicity; assay type: functional, organism-based; outline: as §1
# Vero = assay: Cytotoxicity against African green monkey Vero cells assessed as alteration of cell morphology by microscopic analysis; assay type: cell-based; conditions: chlorocebus sabaeus; outline: as §4
# Heme [29] = assay: Binding affinity to heme assessed as inhibition of beta-hematin formation at 1.2 equiv after 1 hr by FT-IR spectroscopic analysis
smiles,measurement,setting,value
CCN(CC)CCCC(C)Nc1ccnc2cc(Cl)ccc12 (centres undefined) [CHLOROQUINE PHOSPHATE],Activity,DNA [1],Active
same,pIC50,HeLa,4.52
Clc1ccc2c(NCCCNc3nccc(N4CCCCC4)n3)ccnc2c1,inhibition,Coxsackievirus B4 [2],inactive
same,inhibition,Human betaherpesvirus 5 [3],inactive
same,Tm,DNA [4],67.8 °C
same,inhibition,Human alphaherpesvirus 2,inactive
same,log Ks,Escherichia coli,3.99
same,Activity,Ferriprotoporphyrin IX [5],Active
same,pIC50,Plasmodium falciparum [6],7.65
same,MCC,[7],100 µM
same,Activity,Ferriprotoporphyrin IX [8],Active
same,pIC50,Plasmodium falciparum [9],7.37
same,inhibition,Human respirovirus 3,inactive
same,solubility,[10],1.74 µM
same,inhibition,Feline coronavirus,inactive
same,inhibition,Human alphaherpesvirus 1 [11],inactive
same,inhibition,[12],inactive
same,inhibition,Human alphaherpesvirus 3,inactive
same,CC50,[13],9.8 µM
same,inhibition,Human alphaherpesvirus 1 [14],inactive
same,log Ks,Ferriprotoporphyrin IX [15],4.59
same,solubility,[16],0.25 µM
same,inhibition,Influenza A virus,inactive
same,Activity,MDCK,Non-toxic
same,Ratio IC50,Plasmodium falciparum [17],3.2
same,inhibition,Influenza A virus H3N2,inactive
same,inhibition,Felid alphaherpesvirus 1,inactive
same,inhibition,Punta Toro virus,inactive
same,inhibition,[18],inactive
same,logD at 24 h,[19],0.845
same,Ratio CC50/IC50,[20],228
same,inhibition,Coxsackievirus B4 [21],inactive
same,inhibition,Vaccinia virus,inactive
same,inhibition,[22],inactive
same,Activity,DNA [23],23%
same,log Ks,Ferriprotoporphyrin IX [24],4.63
same,log Ks,Heme [25],5.84
same,inhibition,Sindbis virus,inactive
same,log Ks,DNA [26],3.64
same,inhibition,Human betaherpesvirus 5 [27],inactive
same,Activity,HEL,Non-toxic
same,inhibition,[28],inactive
same,Activity,Vero,Non-toxic
same,inhibition,Heme [29],Active

# Reference: ChEMBL document CHEMBL3112527, “Quinoline-pyrimidine hybrids: synthesis, antiplasmodial activity, SAR, and mode of action studies” (J Med Chem, 2014)
